# Data: ChEMBL document CHEMBL1154633, “Synthesis and biological evaluation of 2-alkynyl-N6-methyl-5'-N-methylcarboxamidoadenosine derivatives as potent and highly selective agonists for the human adenosine A3 receptor” (J Med Chem, 2009)
# Active and inactive are the calls of the source. The calls are words filed in the database; no cut-off is given here.
# Experiments:
# Adenosine receptor A2a = Adenosine receptor A2a (Homo sapiens, UniProt P29274); test: Displacement of [3H]NECA from human recombinant adenosine A2A receptor expressed in CHO cells; type: cell-based
# Outline: (§1)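 Competition binding in 96-well microplates with radioligand [3H]NECA on CHO cells stably transfected with human recombinant A2AR or A3R. Ki of unlabeled compound from displacement of specific binding, with 95% confidence intervals.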
# [1] = target: T1, Adenosine receptor A3 (Homo sapiens) (UniProt P0DMS8); test: Agonist activity at human recombinant adenosine A3 receptor expressed in CHO cells assessed as nonradiaoactive DELFIA Eu-GTP binding treated for 15 mins before addition of Eu-GTP measured after 45 mins by time-resolved fluorometric method relative to Cl-IBMECA; type: cell-based; set-up: concentration or dose not given beside the values
# T1 sequence (whole entry): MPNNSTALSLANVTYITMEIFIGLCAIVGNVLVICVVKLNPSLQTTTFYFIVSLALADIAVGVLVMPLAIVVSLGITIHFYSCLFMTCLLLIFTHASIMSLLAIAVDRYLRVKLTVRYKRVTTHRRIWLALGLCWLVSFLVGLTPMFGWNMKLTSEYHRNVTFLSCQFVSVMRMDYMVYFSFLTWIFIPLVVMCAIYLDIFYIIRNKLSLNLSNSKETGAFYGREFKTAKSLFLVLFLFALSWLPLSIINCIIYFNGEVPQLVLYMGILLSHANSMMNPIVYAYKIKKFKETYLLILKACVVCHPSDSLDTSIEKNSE
# Homo sapiens = organism: Homo sapiens; test: Selectivity ratio of Ki for human recombinant adenosine A2A receptor to Ki for human recombinant adenosine A3 receptor
# Outline: (§2)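 Selectivity is Ki at human A1R (displacement of [3H]CCPA) or at human A2AR (displacement of [3H]NECA) divided by Ki at human A3R (displacement of [3H]NECA). All receptors stably expressed in CHO cells, competition experiments in 96-well microplates.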
# [2] = target: Adenosine receptors; A1 & A3 (Homo sapiens) (UniProt P30542+P0DMS8); test: Selectivity ratio of Ki for human recombinant adenosine A1 receptor to Ki for human recombinant adenosine A3 receptor; outline: as §2
# Adenosine receptor A3 [3] = target: T2, Adenosine receptor A3 (Homo sapiens, UniProt P0DMS8); test: Displacement of [3H]NECA from human recombinant adenosine A3 receptor expressed in CHO cells; type: cell-based; outline: as §1
# T2 sequence (P0DMS8 whole entry): T1 sequence (whole entry)
# [4] = target: T1, Adenosine receptor A3 (Homo sapiens); test: Agonist activity at human recombinant adenosine A3 receptor expressed in CHO cells assessed as nonradiaoactive DELFIA Eu-GTP binding treated for 15 mins before addition of Eu-GTP measured after 45 mins by time-resolved fluorometric method in presence of increasing saponin concentration; type: cell-based
# Adenosine receptor A1 = target: T3, Adenosine receptor A1 (Homo sapiens, UniProt P30542); test: Displacement of [3H]CCPA from human recombinant adenosine A1 receptor expressed in CHO cells; type: cell-based
# T3 sequence (P30542 whole entry): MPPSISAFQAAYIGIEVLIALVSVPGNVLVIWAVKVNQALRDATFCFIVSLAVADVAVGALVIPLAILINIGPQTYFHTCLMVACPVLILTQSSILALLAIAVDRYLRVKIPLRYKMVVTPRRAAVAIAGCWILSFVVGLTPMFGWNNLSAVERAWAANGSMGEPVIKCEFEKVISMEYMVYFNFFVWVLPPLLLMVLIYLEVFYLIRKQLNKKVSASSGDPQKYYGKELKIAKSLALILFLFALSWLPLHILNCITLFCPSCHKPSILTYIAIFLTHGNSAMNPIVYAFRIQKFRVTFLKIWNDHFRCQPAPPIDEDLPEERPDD
# Adenosine receptor A3 [5] = target: T2, Adenosine receptor A3; test: Agonist activity at human recombinant adenosine A3 receptor expressed in CHO cells assessed as nonradiaoactive DELFIA Eu-GTP binding treated for 15 mins before addition of Eu-GTP measured after 45 mins by time-resolved fluorometric method; type: cell-based
# [6] = target: T1, Adenosine receptor A3 (Homo sapiens); test: Ratio of Cl-IBMECA EC50 to compound EC50 for human recombinant adenosine A3 receptor expressed in CHO cells; type: cell-based
# Adenosine receptor A2a, sequence (P29274 whole entry): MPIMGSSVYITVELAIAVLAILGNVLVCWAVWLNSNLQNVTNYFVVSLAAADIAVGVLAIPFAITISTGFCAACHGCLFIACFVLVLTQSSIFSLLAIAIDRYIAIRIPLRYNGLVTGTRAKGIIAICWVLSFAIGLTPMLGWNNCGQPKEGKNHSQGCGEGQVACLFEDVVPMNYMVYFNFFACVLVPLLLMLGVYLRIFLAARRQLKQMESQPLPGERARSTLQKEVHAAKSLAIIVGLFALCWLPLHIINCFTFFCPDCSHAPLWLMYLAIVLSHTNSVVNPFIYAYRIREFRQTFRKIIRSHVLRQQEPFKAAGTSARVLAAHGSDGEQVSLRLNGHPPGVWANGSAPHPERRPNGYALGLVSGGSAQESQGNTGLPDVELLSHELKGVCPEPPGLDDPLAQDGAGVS
Compound,Ki (Adenosine receptor A2a),Activity [1],Ratio Ki (Homo sapiens),Ratio Ki [2],Ki (Adenosine receptor A3 [3]),Activity [4],Ki (Adenosine receptor A1),EC50 (Adenosine receptor A3 [5]),Ratio EC50 [6]
CNC(=O)[C@H]1O[C@@H](n2cnc3c(NC)nc(C#Cc4ccc(F)cc4)nc32)[C@H](O)[C@@H]1O,12.7 µM,100%,29500,12500,0.00043 µM,inactive,5.31 µM,0.19 µM,
CNC(=O)[C@H]1O[C@@H](n2cnc3c(NCc4ccc(I)cc4)nc(Cl)nc32)[C@H](O)[C@@H]1O,,,,,,,,0.363 µM,
CNC(=O)[C@H]1O[C@@H](n2cnc3c(NOC)nc(C#Cc4ccccn4)nc32)[C@H](O)[C@@H]1O,,100%,16400,3600,,inactive,,0.052 µM,7
CNC(=O)[C@H]1O[C@@H](n2cnc3c(NOC)nc(C#Cc4ccccc4)nc32)[C@H](O)[C@@H]1O,,100%,8600,4800,,inactive,,0.12 µM,
CONc1nc(C#Cc2ccccn2)nc2c1ncn2[C@@H]1O[C@H](CO)[C@@H](O)[C@H]1O,,9%,,,,,,,
CNc1nc(C#Cc2ccccc2)nc2c1ncn2[C@@H]1O[C@H](CO)[C@@H](O)[C@H]1O,,65%,2500,500,,,,0.29 µM,
CNC(=O)[C@H]1O[C@@H](n2cnc3c(NC)nc(C#Cc4ccccn4)nc32)[C@H](O)[C@@H]1O,24.3 µM,100%,61000,22000,0.0004 µM,inactive,8.74 µM,0.046 µM,7
CNC(=O)[C@H]1O[C@@H](n2cnc3c(NC)nc(C#Cc4ccccc4)nc32)[C@H](O)[C@@H]1O,41.7 µM,100%,97000,76500,0.00044 µM,inactive,32.8 µM,0.151 µM,
CNC(=O)[C@H]1O[C@@H](n2cnc3c(NOC)nc(C#Cc4ccc(F)cc4)nc32)[C@H](O)[C@@H]1O,,100%,9800,1600,,inactive,,0.21 µM,
CONc1nc(C#Cc2ccccc2)nc2c1ncn2[C@@H]1O[C@H](CO)[C@@H](O)[C@H]1O,,55%,1100,300,0.0038 µM,,,0.32 µM,
